From paper PMC9361925 (RSC Advances, 2022)
Where two headings read alike, the source gives them in different places.

How the values were obtained:
[1] = tested on: epidermoid carcinoma (KB, ATCC number CCL-17); conditions: read-out: IC50 KB; KB cells; cited from earlier work
[2] = tested on: human embryonic kidney (HEK-293, ATCC number CRL-1573) cell line; conditions: read-out: IC50 Hek-293; non-cancerous Hek-293 cells; cited from earlier work
[3] = tested on: SK-Lu-1 cells; experiment: Annexin V FITC and PI flow cytometry assay for apoptosis; type: cell-based, human; conditions: 24 h; for % Necrotic cells: Annexin-V/PI (Q2-1); for % Late apoptosis cells: Annexin-V/PI (Q2-2); for % Early apoptosis cells: Annexin-V/PI (Q2-4); for % Total apoptosis cells: early + late
How it was run: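 SK-LU-1 cells (3 × 10^5 per 25 cm2 flask; DMEM, 7–10% FBS, penicillin/streptomycin, 37 °C, 5% CO2) exposed 24 h to test compound. Controls: DMSO 0.5%, ellipticine 1.3 μM, vincristine 0.4 and 4 μM. Cells were harvested, washed in cold PBS and resuspended in annexin-binding buffer. They were stained with FITC-annexin V plus PI (100 μg mL−1 working solution) for 15 min at room temperature, then diluted and analysed by flow cytometry.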

[4] = tested on: breast (MCF7, HTB-22™) cancer cell line; conditions: read-out: IC50 MCF7; MCF7 cells; cited from earlier work
[5] = tested on: hepatocellular carcinoma (HepG2, ATCC number HB-8065); conditions: read-out: IC50 HepG2; HepG2 cells; cited from earlier work
[6] = tested on: SK-Lu-1 cells; experiment: Cell cycle analysis by flow cytometry; type: cell-based, human; conditions: 24 h
How it was run: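 Log-phase SK-LU-1 cells (3 × 10^5 per 25 cm2 flask) treated 24 h with test compound at 0.08, 0.16 or 0.32 μM. Controls: DMSO 0.05%, ellipticine 1.3 μM, vincristine 0.4 and 4 μM. Cells were PBS-washed and fixed in ice-cold 70% ethanol at −20 °C for 2 h. They were then treated with RNase A (1 mg mL−1, 37 °C, 15 min), stained with PI for 30 min and analysed by flow cytometry.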

[7] = tested on: caspase-3/7 activation in human lung SK-LU-1 cancer cells; experiment: Caspase-3/7 assay; type: cell-based; conditions: SK-LU-1 cells, 0.08 μM, 0.16 μM, and 0.32 μM
How it was run: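 SK-LU-1 cells (2 × 10^5 per well) incubated 5 h at 37 °C, 5% CO2, with test compound at 0.08, 0.16 or 0.32 μM. Controls: ellipticine 1.3 μM, vincristine 4 μM; solvent served as blank. Apo-ONE caspase-3/7 reagent was added, briefly shaken and left at room temperature for 1–18 h. Fluorescence was read at Ex 485/Em 530 nm. Activity = sample RFU minus blank RFU.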

[8] = tested on: SK-Lu-1 cells; experiment: Cell nucleus staining with Hoechst 33342; type: cell-based, human; conditions: 0.08 μM, 0.16 μM, and 0.32 μM, 24 h
[9] = tested on: SK-Lu-1 cells; conditions: read-out: IC50 SK-Lu-1; cited from earlier work
[10] = tested on: epidermoid carcinoma (KB, ATCC number CCL-17); experiment: MTT cytotoxicity assay, KB cells; type: cell-based; conditions: Homo sapiens, 72 h, read-out: IC50 KB
How it was run: (§1)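 Log-phase cells in DMEM with 7–10% FBS and penicillin/streptomycin (37 °C, 5% CO2) seeded at 3 × 10^4 cells per mL. Exposed 3 days to test compound in DMSO at 1.00, 0.25, 0.0625 and 0.0156 μg mL−1. MTT (5 mg mL−1 stock in 0.1 M PBS, pH 7.4) added for 4 h at 37 °C; formazan dissolved in DMSO, absorbance at 540 nm. Growth inhibition calculated relative to untreated controls.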

[11] = tested on: lung (A549) cancer cell line; experiment: MTT cytotoxicity assay, A549 cells; type: cell-based; conditions: Homo sapiens, A549, 72 h, read-out: IC50 A549
How it was run: as §1

[12] = tested on: hepatocellular carcinoma (HepG2, ATCC number HB-8065); experiment: MTT cytotoxicity assay, HepG2 cells; type: cell-based; conditions: Homo sapiens, HepG2, 72 h, read-out: IC50 HepG2
How it was run: as §1

[13] = tested on: human embryonic kidney (HEK-293, ATCC number CRL-1573) cell line; experiment: MTT cytotoxicity assay, Hek-293 cells; type: cell-based; conditions: HEK293, 72 h, read-out: IC50 Hek-293
How it was run: as §1

[14] = tested on: breast (MCF7, HTB-22™) cancer cell line; experiment: MTT cytotoxicity assay, MCF7 cells; type: cell-based; conditions: Homo sapiens, MCF7, 72 h, read-out: IC50 MCF7
How it was run: as §1

COc1cccc(C2C3=C(COC3=O)NC3=C2C(=O)c2ccccc2C3=O)c1 (stereo not drawn) [5a, 11-(3-Methoxyphenyl)-4,11-dihydrobenzo[g]furo[3,4-b]quinoline-1,5,10(3H)-trione]
IC50 [1]: 1230 ± 10 nM | IC50 [2]: 9350 ± 440 nM | % Necrotic cells ([3]; SK-LU-1, 0.08 μM): 0.59% | % Late apoptosis cells ([3]; SK-LU-1, 0.08 μM): 0.82% | % Early apoptosis cells ([3]; SK-LU-1, 0.08 μM): 1.30% | % Total apoptosis cells ([3]; SK-LU-1, 0.08 μM): 2.12% | % Necrotic cells ([3]; SK-LU-1, 0.16 μM): 2.64% | % Late apoptosis cells ([3]; SK-LU-1, 0.16 μM): 2.40% | % Early apoptosis cells ([3]; SK-LU-1, 0.16 μM): 7.23% | % Total apoptosis cells ([3]; SK-LU-1, 0.16 μM): 9.63% | % Necrotic cells ([3]; SK-LU-1, 0.32 μM): 4.68% | % Late apoptosis cells ([3]; SK-LU-1, 0.32 μM): 4.25% | % Early apoptosis cells ([3]; SK-LU-1, 0.32 μM): 11.59% | % Total apoptosis cells ([3]; SK-LU-1, 0.32 μM): 15.84% | IC50 [4]: > 2500 nM | IC50 [5]: 460 ± 10 nM | Percentage of cell by phases, % G0/G1 ([6]; SK-LU-1, 0.08 μM): 47.91% | Percentage of cell by phases, % G2/M ([6]; SK-LU-1, 0.08 μM): 20.58% | Percentage of cell by phases, % S ([6]; SK-LU-1, 0.08 μM): 30.45% | Percentage of cell by phases, % G0/G1 ([6]; SK-LU-1, 0.16 μM): 0.58% | Percentage of cell by phases, % G2/M ([6]; SK-LU-1, 0.16 μM): 82.17% | Percentage of cell by phases, % S ([6]; SK-LU-1, 0.16 μM): 5.78% | Percentage of cell by phases, % G0/G1 ([6]; SK-LU-1, 0.32 μM): 0.28% | Percentage of cell by phases, % G2/M ([6]; SK-LU-1, 0.32 μM): 84.70% | Percentage of cell by phases, % S ([6]; SK-LU-1, 0.32 μM): 4.05% | caspase-3/7 activity as compared to Ellipticine (1.3 μM) [7]: 4-5 fold | changes in cell morphology (Hoechst staining) [8]: nucleus fragmentation and chromatin condensation | IC50 [9]: < 40 nM

O=C1OCC2=C1C(c1ccccc1)C1=C(N2)C(=O)c2ccccc2C1=O (stereo not drawn) [5d, 11-(Phenyl)-4,11-dihydrobenzo[g]furo[3,4-b]quinoline-1,5,10(3H)-trione]
IC50 [1]: 1540 ± 10 nM | IC50 [2]: 1340 ± 10 nM | IC50 [4]: 1980 ± 40 nM | IC50 [5]: < 44 nM | IC50 [9]: < 44 nM

O=C1OCC2=C1C(c1ccccc1O)C1=C(N2)C(=O)c2ccccc2C1=O (stereo not drawn) [5h, 11-(2-Hydroxyphenyl)-4,11-dihydrobenzo[g]furo[3,4-b]quinoline-1,5,10(3H)-trione]
IC50 [10]: 570 ± 20 nM | IC50 [11]: 430 ± 10 nM | IC50 [12]: 630 ± 20 nM | IC50 [13]: 2030 ± 60 nM | IC50 [14]: 1610 ± 30 nM

O=C1OCC2=C1C(c1ccc(O)cc1)C1=C(N2)C(=O)c2ccccc2C1=O (stereo not drawn) [5i, 11-(4-Hydroxyphenyl)-4,11-dihydrobenzo[g]furo[3,4-b]quinoline-1,5,10(3H)-trione]
IC50 [10]: > 2500 nM | IC50 [11]: 1590 ± 30 nM | IC50 [12]: > 2500 nM | IC50 [13]: 6460 ± 150 nM | IC50 [14]: 2230 ± 60 nM

O=C1OCC2=C1C(c1ccc([N+](=O)[O-])cc1)C1=C(N2)C(=O)c2ccccc2C1=O (stereo not drawn) [5j, 11-(4-Nitrophenyl)-4,11-dihydrobenzo[g]furo[3,4-b]quinoline-1,5,10(3H)-trione]
IC50 [10]: > 2500 nM | IC50 [11]: 1120 ± 40 nM | IC50 [12]: > 2500 nM | IC50 [13]: 7170 ± 160 nM | IC50 [14]: > 2500 nM

N#Cc1ccc(C2C3=C(COC3=O)NC3=C2C(=O)c2ccccc2C3=O)cc1 (stereo not drawn) [5k, 4-(1,5,10-Trioxo-1,3,4,5,10,11-hexahydrobenzo[g]furo[3,4-b]quinolin-11-yl)benzonitrile]
IC50 [10]: > 2500 nM | IC50 [11]: 2030 ± 50 nM | IC50 [12]: > 2500 nM | IC50 [13]: > 20000 nM | IC50 [14]: > 2500 nM

COc1ccc(C2C3=C(COC3=O)NC3=C2C(=O)c2ccccc2C3=O)cc1OC (stereo not drawn) [5l, 11-(3,4-Dimethoxyphenyl)-4,11-dihydrobenzo[g]furo[3,4-b]quinoline-1,5,10(3H)-trione]
IC50 [10]: 520 ± 20 nM | IC50 [11]: 1100 ± 20 nM | IC50 [12]: 530 ± 20 nM | IC50 [13]: 2230 ± 80 nM | IC50 [14]: 2280 ± 70 nM

COc1cc(C2C3=C(COC3=O)NC3=C2C(=O)c2ccccc2C3=O)cc(OC)c1OC (stereo not drawn) [5m, 11-(3,4,5-Trimethoxyphenyl)-4,11-dihydrobenzo[g]furo[3,4-b]quinoline-1,5,10(3H)-trione]
IC50 [10]: 20 ± 10 nM | IC50 [11]: 620 ± 20 nM | IC50 [12]: 20 ± 10 nM | IC50 [13]: 30 ± 10 nM | IC50 [14]: 120 ± 30 nM

O=C1OCC2=C1C(c1cccnc1)C1=C(N2)C(=O)c2ccccc2C1=O (stereo not drawn) [5n, 11-(Pyridin-3-yl)-4,11-dihydrobenzo[g]furo[3,4-b]quinoline-1,5,10(3H)-trione]
IC50 [10]: 620 ± 10 nM | IC50 [11]: 610 ± 20 nM | IC50 [12]: > 2500 nM | IC50 [13]: 1810 ± 50 nM | IC50 [14]: 1960 ± 40 nM

O=C1OCC2=C1C(c1ccc(Br)cn1)C1=C(N2)C(=O)c2ccccc2C1=O (stereo not drawn) [5o, 11-(5-Bromopyridin-2-yl)-4,11-dihydrobenzo[g]furo[3,4-b]quinoline-1,5,10(3H)-trione]
IC50 [10]: > 2500 nM | IC50 [11]: > 2500 nM | IC50 [12]: > 2500 nM | IC50 [13]: > 20000 nM | IC50 [14]: > 2500 nM

Cc1c2ccncc2c(C)c2c1[nH]c1ccccc12 [Ellipticine, reference compound]
IC50 [10]: 1150 ± 10 nM | IC50 [11]: 1600 ± 20 nM | IC50 [12]: 1510 ± 50 nM | IC50 [13]: 6180 ± 110 nM | % Necrotic cells ([3]; SK-LU-1, 1.3 μM): 3.00% | % Late apoptosis cells ([3]; SK-LU-1, 1.3 μM): 25.71% | % Early apoptosis cells ([3]; SK-LU-1, 1.3 μM): 28.22% | % Total apoptosis cells ([3]; SK-LU-1, 1.3 μM): 53.93% | Percentage of cell by phases, % G0/G1 ([6]; SK-LU-1, 1.3 μM): 10.09% | Percentage of cell by phases, % G2/M ([6]; SK-LU-1, 1.3 μM): 71.29% | Percentage of cell by phases, % S ([6]; SK-LU-1, 1.3 μM): 12.52% | IC50 [14]: 1820 ± 30 nM

CC[C@]1(O)C[C@H]2CN(CCc3c([nH]c4ccccc34)[C@@](C(=O)OC)(c3cc4c(cc3OC)N(C=O)[C@H]3[C@@](O)(C(=O)OC)[C@H](OC(C)=O)[C@]5(CC)C=CCN6CC[C@]43[C@@H]65)C2)C1 [Vincristine, reference compound]
% Necrotic cells ([3]; SK-LU-1, 0.4 μM): 4.15% | % Late apoptosis cells ([3]; SK-LU-1, 0.4 μM): 3.66% | % Early apoptosis cells ([3]; SK-LU-1, 0.4 μM): 15.13% | % Total apoptosis cells ([3]; SK-LU-1, 0.4 μM): 18.79% | % Necrotic cells ([3]; SK-LU-1, 4.0 μM): 3.62% | % Late apoptosis cells ([3]; SK-LU-1, 4.0 μM): 4.71% | % Early apoptosis cells ([3]; SK-LU-1, 4.0 μM): 19.93% | % Total apoptosis cells ([3]; SK-LU-1, 4.0 μM): 24.64% | Percentage of cell by phases, % G0/G1 ([6]; SK-LU-1, 0.4 μM): 52.28% | Percentage of cell by phases, % G2/M ([6]; SK-LU-1, 0.4 μM): 6.72% | Percentage of cell by phases, % S ([6]; SK-LU-1, 0.4 μM): 38.19% | Percentage of cell by phases, % G0/G1 ([6]; SK-LU-1, 4.0 μM): 0.07% | Percentage of cell by phases, % G2/M ([6]; SK-LU-1, 4.0 μM): 82.57% | Percentage of cell by phases, % S ([6]; SK-LU-1, 4.0 μM): 13.93%
